From ChEMBL document CHEMBL1121715, “New antiarrhythmic agents. 4. 1'-(Aminoalkyl)-1,2,3,4-tetrahydronaphthalene-1-spiro-3'-pyrrolidine-2',5'-dione derivatives” (J Med Chem, 1981)

Key:
Mus musculus [1] = experiment: Protection against chloroform induced arrhythmias in mice after subcutaneous administration at 100 mg/kg dose.; assay type: functional
Procedure, shortened: (§1)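 Groups of 10 unanesthetized mice got sc injection of drug in 0.9% saline. After 20 min observation they were placed one by one in chloroform-vapor-saturated air. When breathing stopped, the thorax was opened and the heart inspected by eye; coordinated ventricular contractions counted as protected.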

Mus musculus [2] = species on record: Mus musculus; experiment: Percentage toxicity measured as ataxia.; assay type: organism-based; settings: in vivo
Procedure, shortened: (§2)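 Mice (groups of 10) were dosed sc with drug in 0.9% saline and watched for 20 min for overt toxicity (ataxia, convulsions, loss of righting reflex, death) before chloroform exposure.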

Mus musculus [3] = species on record: Mus musculus; experiment: Percentage toxicity measured as convulsions.; assay type: organism-based; settings: in vivo; procedure, shortened: as §2
[4] = Percentage toxicity measured as death of mice.; assay type: organism-based; set-up: concentration or dose not given beside the values; settings: mouse, in vivo; read-out: Death
Mus musculus [5] = species on record: Mus musculus; experiment: Percentage toxicity measured as loss of righting reflex.; assay type: organism-based; settings: in vivo; procedure, shortened: as §2
Mus musculus [6] = experiment: Protection against chloroform induced arrhythmias was measured in mice after sc administration at given dose; assay type: functional; procedure, shortened: as §1
Mus musculus [7] = experiment: Ataxia was measured in mice after sc administration at given dose; assay type: functional
Procedure, shortened: (§3)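 Mice in groups of 10 received drug sc in 0.9% saline and were watched 20 min for overt toxicity before chloroform exposure. At least three doses were given.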

Mus musculus [8] = experiment: Ataxia was measured in mice after sc administration at given dose.; assay type: functional; procedure, shortened: as §3
Mus musculus [9] = experiment: Protection against chloroform induced arrhythmias was measured in mice after sc administration at given dose.; assay type: functional; procedure, shortened: as §1
Canis familiaris [10] = species on record: Canis familiaris; experiment: The dose at which toxicity was measured.; assay type: organism-based, Canis lupus familiaris; settings: dog, in vivo
Procedure, shortened: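 Adult female dogs (6.7–14.5 kg) had two-stage ligation of the left anterior descending coronary artery the day before testing. After control ventricular rate, % ectopic beats and mean arterial pressure were recorded, the drug (HCl salt, isotonic solution) was infused iv without anesthesia at 0.1, 0.5 or 1.0 (mg/kg)/min, mostly 0.5. Infusion continued until the arrhythmia was abolished or cardiovascular/CNS toxicity appeared. Cumulative dose is given in mmol/kg; toxicity included convulsion and P-R prolongation ≥25%.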

Canis familiaris [11] = experiment: MABP value was measured in anesthetized dog at 0.32+/-0.11 dose.; assay type: functional, Canis lupus familiaris
Canis familiaris [12] = experiment: Ventricular rate was measured in anesthetized dog at 0.32+/-0.11 dose; assay type: functional, Canis lupus familiaris, Heart; settings: in the assay text read “unanesthetized” for “anesthetized”
Procedure, shortened: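 Adult female dogs (6.7–14.5 kg) had ventricular arrhythmias from two-stage ligation of the left anterior descending coronary artery the day before. Ventricular rate (bpm) was read at maximal antiarrhythmic effect against cumulative dose.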

Canis familiaris [13] = experiment: % ectopic beats was measured in unanesthetized dog at 0.32+/-0.11 dose; 2+/-2
[14] = Mus musculus, sc, read-out: ED50

| SMILES | Protection (Mus musculus [1]) [%] | Ataxia (Mus musculus [2]) [%] | Convulsion (Mus musculus [3]) [%] | mortality [4] [%] | Loss of righting reflex (Mus musculus [5]) [%] | ED50 (Mus musculus [6]) [µmol/kg] | ED50 (Mus musculus [7]) [µmol/kg] | ED50 (Mus musculus [8]) [µmol/kg] | ED50 (Mus musculus [9]; [14]) [µmol/kg] | Protection (Mus musculus [1]; 100 mg/kg) [%] | ED50 (Mus musculus [9]) [µmol/kg] | Cumulative dose (Canis familiaris [10]) | MABP (Canis familiaris [11]) [mmHg] | Ventricular rate (Canis familiaris [12]) [beats min-1] | Ectopic beats (Canis familiaris [13]) [%] |
| --- | --- | --- | --- | --- | --- | --- | --- | --- | --- | --- | --- | --- | --- | --- | --- |
| CCN(CC)CCCN1C(=O)CC(c2ccccc2)C1=O (stereo not drawn) | 30 | 0 | 0 | 0 | 0 |  |  |  |  |  |  |  |  |  |  |
| CN(CCO)CCN1C(=O)CC2(CCCc3ccccc32)C1=O (stereo not drawn) | 30 | 0 | 0 | 0 | 0 |  |  |  |  |  |  |  |  |  |  |
| CCN(CC)CCCN1C(=O)CC2(CCCc3ccc(C)cc32)C1=O (stereo not drawn) | 70 | 0 | 0 | 0 | 0 | 210 |  |  |  |  |  |  |  |  |  |
| CCN(CC)C(C)CCN1C(=O)CC2(CCCc3ccc(O)cc32)C1=O (stereo not drawn) | 80 | 100 | 100 | 20 | 100 | 80 | 80 |  |  |  |  |  |  |  |  |
| CCCC1(c2ccccc2)CC(=O)N(CCN(C)C)C1=O (stereo not drawn) | 40 | 100 | 0 | 0 | 0 |  |  | 270 | 390 |  |  |  |  |  |  |
| CCN(CC)CCCN1C(=O)CC2(CCCc3ccc(OC(C)C)cc32)C1=O (stereo not drawn) | 90 | 100 | 100 | 0 | 0 | 140 | 110 |  |  |  |  |  |  |  |  |
| O=C1NC(=O)C(C2CCc3ccccc3C2)N1 (stereo not drawn) | 20 | 0 | 0 | 0 | 0 |  |  |  |  |  |  |  |  |  |  |
| CN(CCO)CCN1C(=O)CC2(CCc3ccccc3C2)C1=O (stereo not drawn) | 30 | 100 | 40 | 0 | 0 |  |  |  |  |  |  |  |  |  |  |
| CCN(CC)CCCN1C(=O)CC2(CCCc3ccc(Cl)cc32)C1=O (stereo not drawn) | 90 | 100 | 0 | 0 | 0 | 160 | 110 |  |  |  |  |  |  |  |  |
| CN(CCO)CCCCN1C(=O)CC2(CCCc3ccccc32)C1=O (stereo not drawn) | 10 | 0 | 0 | 0 | 0 |  |  |  |  |  |  |  |  |  |  |
| CN(CCO)CCCN1C(=O)CC2(CCCc3ccccc32)C1=O (stereo not drawn) | 30 | 0 | 0 | 0 | 0 | 560 | 760 |  |  |  |  |  |  |  |  |
| CCN(CC)CCCN1C(=O)CC2(CCCc3cc(OC)ccc32)C1=O (stereo not drawn) | 40 | 100 |  | 0 | 0 |  |  |  |  |  |  |  |  |  |  |
| CCN(CC)C(C)CCN1C(=O)CC2(CCCc3cc(OC)ccc32)C1=O (stereo not drawn) | 0 | 60 | 0 | 0 | 0 |  |  |  |  |  |  |  |  |  |  |
| CCN(CC)C(C)CN1C(=O)CC2(CCCc3ccc(O)cc32)C1=O (stereo not drawn) | 60 | 50 | 0 | 0 | 0 |  |  |  |  |  |  |  |  |  |  |
| COCCN(C)CCCN1C(=O)CC2(CCCc3ccccc32)C1=O (stereo not drawn) | 30 | 100 | 100 | 0 | 100 |  |  |  |  |  |  |  |  |  |  |
| COc1ccc2c(c1)CCCC21CC(=O)N(CCN(C)C)C1=O (stereo not drawn) | 20 | 100 | 0 | 0 | 0 |  |  |  |  |  |  |  |  |  |  |
| CCN(CC)CCCCN1C(=O)CC2(CCCc3ccccc32)C1=O (stereo not drawn) | 90 | 100 | 0 | 0 | 0 | 180 | 180 |  |  |  |  |  |  |  |  |
| CCN(CC)C(C)CN1C(=O)CC2(CCCc3ccccc32)C1=O (stereo not drawn) | 50 | 100 | 100 | 0 | 0 |  |  |  |  |  |  |  |  |  |  |
| O=C1CC2(CCCc3ccccc32)C(=O)N1CCCN1CCOCC1 (stereo not drawn) | 20 | 100 | 0 | 0 | 0 |  |  |  |  |  |  |  |  |  |  |
| CCN(CC)CCCN1C(=O)CC2(CCCc3ccccc32)C1=O (stereo not drawn) | 80 | 100 | 0 | 0 | 0 | 200 | 190 |  |  |  |  |  |  |  |  |
| CCN(CC)CCCCN1C(=O)CC2(CCCc3cc(O)ccc32)C1=O (stereo not drawn) | 70 | 0 | 0 | 0 | 0 |  |  |  | 260 |  |  |  |  |  |  |
| NCCCCCN1C(=O)CC2(CCCc3ccccc32)C1=O (stereo not drawn) | 20 | 0 | 0 | 0 | 0 |  |  |  |  |  |  |  |  |  |  |
| CCN(CC)C(C)CCN1C(=O)CC2(CCCc3ccccc32)C1=O (stereo not drawn) | 40 | 100 | 0 | 0 | 0 |  |  |  |  |  |  |  |  |  |  |
| COc1ccc2c(c1)CCCC21CC(=O)N(CCCN(C)C)C1=O (stereo not drawn) | 0 | 100 | 0 | 0 | 0 |  |  |  |  |  |  |  |  |  |  |
| CCN(CC)CCCCCN1C(=O)CC2(CCCc3ccccc32)C1=O (racemic) |  | 0 | 0 | 0 | 0 |  |  |  | 240 | 80 |  |  |  |  |  |
| CCN(CC)CCCCCN1C(=O)CC2(CCCc3ccccc32)C1=O (single isomer, unassigned; (+)) |  |  |  |  |  |  |  |  |  | 50 | 210 |  |  |  |  |
| CCN(CC)CCCCCN1C(=O)CC2(CCCc3ccccc32)C1=O (single isomer, unassigned; (-)) |  | 100 | 30 |  |  |  |  |  |  | 90 | 160 |  |  |  |  |
| Cc1cccc(C)c1NC(=O)C(C)N (stereo not drawn) [TOCAINIDE] | 20 | 10 | 0 | 0 | 0 |  |  | 760 | 1300 |  |  | 0.3 | 108 | 148 | 2 |
